High-throughput results as filed in PubChem.
FXIIa inh 1536: factor XIIa (human) inhibition; purified FXIIa, Boc-QGR-AMC fluorogenic substrate, 2 h; inhibition, % at 5 µM; 220,000 tested, 0.3% active; AID 800; in the data active means inhibition above about 40%;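 further: 0% = enzyme with no compound and 100% = blank without enzyme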
thrombin 1536: inhibitors of human thrombin; P00734; alpha-thrombin, Boc-VPR-AMC fluorogenic substrate cleavage; inhibition, % at 5 µM; 220,000 tested, 0.26% active; AID 1046;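 active means inhibition at or above 40%; inactive means inhibition below 40%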;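 further: 0% = enzyme with no compound and 100% = wells without enzyme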
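Test system: human alpha-thrombin; medium: pH 7.5 Tris-saline with Tween 20; times: reaction at room temperature; signal: AMC fluorescence at 355 nm excitation and 460 nm emission; also added: Boc-VPR-AMC substrate, 15 µM final; dosing: one concentration per compound, 5 µM, with 0.2% DMSO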
KLK5 inh: blocks human kallikrein 5 protease activity | recombinant hK5, fluorogenic AMC substrate cleavage | inhibition, % at 5 µM | AID 873 | 210,000 tested, 0.59% active;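 active means inhibition of 40% or more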;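 further: 0% = enzyme controls without compound and 100% = no-enzyme blanks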
Target sequence (Q9Y337 67-293 limits assumed): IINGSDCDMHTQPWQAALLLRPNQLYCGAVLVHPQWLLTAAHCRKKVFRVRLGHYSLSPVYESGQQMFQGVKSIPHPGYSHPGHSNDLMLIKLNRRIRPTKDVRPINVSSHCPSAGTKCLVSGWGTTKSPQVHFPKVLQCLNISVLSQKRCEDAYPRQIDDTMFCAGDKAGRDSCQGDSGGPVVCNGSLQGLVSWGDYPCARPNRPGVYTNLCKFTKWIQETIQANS
EP2 mod: modulators of human EP2 prostaglandin E2 receptor | P43116 | EP2-expressing cells, cAMP HTRF FRET, PGE2 co-stimulation | induction, % at 25 µM | 260,000 tested, 0.83% active | AID 940;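 active means compounds whose cAMP rise, as percent of the full-agonist control response, exceeds 60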;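 further: rat C6 glioma line stably carrying human EP2 under a CMV promoter; the protocol text gives 20 µM as final concentration; 100% = response of wells given 1 µM PGE2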
Target sequence (P43116 whole entry, looked up): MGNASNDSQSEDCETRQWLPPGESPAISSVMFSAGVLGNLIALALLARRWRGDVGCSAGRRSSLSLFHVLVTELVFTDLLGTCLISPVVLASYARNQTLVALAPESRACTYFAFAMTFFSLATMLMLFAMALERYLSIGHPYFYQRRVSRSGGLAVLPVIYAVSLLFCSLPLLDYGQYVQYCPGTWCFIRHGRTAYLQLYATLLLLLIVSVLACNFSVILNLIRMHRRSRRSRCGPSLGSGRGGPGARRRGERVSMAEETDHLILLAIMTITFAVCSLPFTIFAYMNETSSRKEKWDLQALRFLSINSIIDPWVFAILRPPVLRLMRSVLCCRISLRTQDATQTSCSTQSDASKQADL
FXIa inh 1536: inhibitors of human coagulation factor XIa | P03951 | purified FXIa, Boc-Glu-Ala-Arg-AMC fluorogenic substrate | inhibition, % at 5 µM | 220,000 tested, 0.14% active | AID 798;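 active means inhibition of at least 40%; inactive means inhibition below 40%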;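 further: fluorescence of freed AMC excited at 355 nm; 0% = enzyme without compound and 100% = no enzyme blank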
EP2 antag: blocks the human prostaglandin E2 receptor EP2 | C6 glioma cells expressing human EP2, cAMP TR-FRET; cells stimulated with saturating PGE2 | P43116 | inhibition, % at 25 µM | 260,000 tested, 0.52% active;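 active means percent inhibition above 40 after rounding to a whole number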;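 further: rat C6 glioma host cells with rolipram phosphodiesterase inhibitor present; the protocol text gives 20 µM as final concentration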
* hit, by the source's call. The list is not random: actives were taken first. Their share in the collection is about 2.1%.

`O=C(COC(=O)CCN1C(=O)c2cccc([N+](=O)[O-])c2C1=O)NCc1ccccc1` gave FXIIa inh 1536 26, thrombin 1536 -8, KLK5 inh 42*, EP2 mod 11, FXIa inh 1536 38 and EP2 antag 7.
`CCC(C)(C)NC(=O)CSc1nc(Cc2ccccc2)nc2ccccc12` gave EP2 mod -3 and EP2 antag 5.
`COc1ccc(N2C(=O)C(Cl)=C(N3CCCC3)C2=O)cc1` gave FXIIa inh 1536 13, thrombin 1536 2, KLK5 inh -23, EP2 mod -5, FXIa inh 1536 7 and EP2 antag 8.
`CC(=O)Nc1nonc1NC(=O)CSc1ccccn1` gave FXIIa inh 1536 70*, thrombin 1536 0, KLK5 inh 4, EP2 mod 3, FXIa inh 1536 11 and EP2 antag 2.
O=C1C2C3c4ccccc4C(c4ccccc43)C2C(=O)N1/N=C/c1cccc(O)c1 (stereo unspecified) was read as FXIIa inh 1536 24, thrombin 1536 20, KLK5 inh 42*, EP2 mod 13, FXIa inh 1536 4 and EP2 antag 6.
For COc1ccc(OC)c(-c2cc(C(=O)O)c3cc4ccccc4cc3n2)c1 the results were EP2 mod 6 and EP2 antag 55*.
CCOC(=O)c1ccccc1NC(=O)CSc1nc2ccccc2o1 was read as FXIIa inh 1536 -9, thrombin 1536 -1, KLK5 inh -14, EP2 mod 61*, FXIa inh 1536 -12 and EP2 antag 4.
O=C(c1nccs1)C1CCN(C(=O)c2ccccc2F)CC1 was read as EP2 mod -54.
`COc1ccc(/C=C/c2c(-c3cccc(C)c3)oc3ccc(N4CCOCC4)cc23)cc1` gave EP2 antag 40*.
COc1cc(OC)cc(-c2n[nH]c(=S)n2-c2ccc3c(c2)OCCO3)c1 was read as thrombin 1536 41*, KLK5 inh 16, EP2 mod 18, FXIa inh 1536 35 and EP2 antag 16.
Screening CC(=O)n1nc(-c2ccc(C)cc2)nc1NCc1ccc(F)cc1 returned FXIIa inh 1536 -7, thrombin 1536 94*, KLK5 inh -24, EP2 mod -45, FXIa inh 1536 -9 and EP2 antag 10.
For COc1cc(/C=N/N2C(=O)C3C4C=CC(CC4)C3C2=O)ccc1O (stereo unspecified) the results were FXIIa inh 1536 7, thrombin 1536 -5, EP2 mod 21, FXIa inh 1536 -4 and EP2 antag 2.
CC(C)CCN(C)C1CCN(S(=O)(=O)c2cccc(C(F)(F)F)c2)CC1 was read as FXIIa inh 1536 -9, thrombin 1536 26, KLK5 inh 53*, EP2 mod -2 and FXIa inh 1536 4.
`O=C(c1cccc(Cl)c1)N1CCN(Cc2ccccc2F)CC1` gave FXIIa inh 1536 3, thrombin 1536 23, KLK5 inh 94*, EP2 mod -3, FXIa inh 1536 -3 and EP2 antag 8.
COc1ccc(NC(=S)Nc2ccc3cn[nH]c3c2)cc1 was read as FXIIa inh 1536 -1, thrombin 1536 49*, KLK5 inh 0, EP2 mod -72, FXIa inh 1536 0 and EP2 antag 7.
`O=C(NC(=S)N1CCOCC1)c1ccc(Cl)cc1` gave EP2 mod -16 and EP2 antag 7.
`O=C(COC(=O)C(Cc1ccccc1)NC(=O)c1ccco1)NC1CC1` (stereo unspecified) gave FXIIa inh 1536 11, thrombin 1536 4, KLK5 inh -11, EP2 mod 39, FXIa inh 1536 1 and EP2 antag 6.
CN(C)CCCN=c1c2ccccc2n(C)c2[nH]c(=O)n(C)c(=O)c12 was read as EP2 mod 19 and EP2 antag 46*.
CC(C)C(=O)N1CCc2cc(C(O)CN3CCN(c4cnccn4)CC3)ccc21 (stereo unspecified) was read as EP2 mod -18 and EP2 antag 4.
CCOc1cc(CN2CCN(Cc3ccc(C)cc3)CC2)ccc1OC was read as EP2 mod -11 and EP2 antag 7.
`O=C(CCl)Nc1ccccc1Sc1ccccc1` gave FXIIa inh 1536 0, thrombin 1536 -7, KLK5 inh 2, EP2 mod 64*, FXIa inh 1536 -9 and EP2 antag 15.
Screening CCOC(=O)c1sc(NS(=O)(=O)c2cc(C)ccc2C)nc1C returned FXIIa inh 1536 22, thrombin 1536 30, KLK5 inh 40*, EP2 mod 34, FXIa inh 1536 14 and EP2 antag 9.
O=Cc1ccc(OCc2cccc(C(F)(F)F)c2)cc1O was read as FXIIa inh 1536 8, thrombin 1536 -1, KLK5 inh 1, EP2 mod 63*, FXIa inh 1536 -1 and EP2 antag 6.
Screening Cc1cc(C)c(C#N)c(SCC(=O)c2ccccc2)n1 returned FXIIa inh 1536 2, thrombin 1536 -14, KLK5 inh -4, EP2 mod 11, FXIa inh 1536 -5 and EP2 antag 15.
`Oc1ccccc1N=Cc1c(O)ccc2oc3c(c12)CCCC3` gave FXIIa inh 1536 -2, thrombin 1536 -2, KLK5 inh -7, EP2 mod 9, FXIa inh 1536 -5 and EP2 antag 14.
COC(=O)CSc1nnc(-c2ccoc2C)n1-c1cccc(C)c1 was read as EP2 mod 43 and EP2 antag 8.
O=C1CN2CCN(CC2)CC(=O)Nc2ccc(cc2)S(=O)(=O)c2ccc(cc2)NC(=O)CN2CCN(CC2)CC(=O)Nc2ccc(cc2)S(=O)(=O)c2ccc(cc2)N1 was read as EP2 mod 13 and EP2 antag 51*.
O=C(CC1Oc2ccccc2NC1=O)NCCCN1CCCC1=O (stereo unspecified) was read as FXIIa inh 1536 18, thrombin 1536 12, KLK5 inh 53*, EP2 mod -32, FXIa inh 1536 2 and EP2 antag 22.
O=C(Nc1cc(=O)[nH]c2ncnn12)c1ccco1 was read as FXIIa inh 1536 42*, thrombin 1536 23, KLK5 inh 57*, EP2 mod -17, FXIa inh 1536 23 and EP2 antag 5.
Screening CCCCOc1cccc(C(=O)N(Cc2ccco2)C2CCS(=O)(=O)C2)c1 (stereo unspecified) returned FXIIa inh 1536 15, thrombin 1536 1, KLK5 inh -9, EP2 mod 17, FXIa inh 1536 5 and EP2 antag 10.
`S=c1[nH]nc(-c2cccs2)n1/N=C/c1cn(-c2ccccc2)nc1-c1cccs1` gave FXIIa inh 1536 2, thrombin 1536 -2, KLK5 inh 3, EP2 mod 86*, FXIa inh 1536 2 and EP2 antag 7.
